Calls of active or inactive are those of the source. No cut-off for these calls is given here.
Assays:
[1] = tested on: Pseudomonas aeruginosa; experiment: Antimicrobial activity against Pseudomonas aeruginosa PA14 by twofold serial dilution method; format: functional
[2] = tested on: Saccharomyces cerevisiae; experiment: Antimicrobial activity against Saccharomyces cerevisiae BY4742 by twofold serial dilution method; format: functional
[3] = tested on: Candida albicans; experiment: Antimicrobial activity against Candida albicans F5 by twofold serial dilution method; format: functional
[4] = tested on: Staphylococcus aureus; experiment: Inhibition of MDR protein in wild-type Staphylococcus aureus 8325-4 assessed as potentiation of antimicrobial activity of berberine after 18 hrs by twofold serial dilution method
[5] = target: T1, Quinolone resistance protein NorA (Staphylococcus aureus) (UniProt P0A0J7); experiment: Inhibition of NorA efflux pump in wild-type Staphylococcus aureus 8325-4 assessed as fold reduction of berberine MIC at 56 uM by twofold serial dilution method
T1 sequence (whole entry): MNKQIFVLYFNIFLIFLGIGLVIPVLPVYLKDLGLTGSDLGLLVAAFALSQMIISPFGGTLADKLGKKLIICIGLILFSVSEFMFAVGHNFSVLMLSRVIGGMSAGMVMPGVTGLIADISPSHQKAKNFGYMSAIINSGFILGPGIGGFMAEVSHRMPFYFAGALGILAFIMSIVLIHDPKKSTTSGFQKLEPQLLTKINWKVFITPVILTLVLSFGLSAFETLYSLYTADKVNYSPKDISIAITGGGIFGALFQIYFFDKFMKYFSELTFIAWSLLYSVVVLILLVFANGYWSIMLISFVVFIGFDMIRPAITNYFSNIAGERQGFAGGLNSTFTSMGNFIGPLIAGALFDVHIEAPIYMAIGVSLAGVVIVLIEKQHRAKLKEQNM
How it was run: (§1)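 Checkerboard assay in 96-well plates. Berberine is diluted 2-fold from 30 to 0.5 µg/mL (89-1.5 µM) across rows, and plant compound from 15 to 0.015 µg/mL across columns, with single-agent dilution series on each plate. Inoculum 5 × 10⁶ CFU/mL, 24 h at 37 °C, growth read at A600. Result is the fold reduction in berberine MIC.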

[6] = target: T1, Quinolone resistance protein NorA (Staphylococcus aureus); experiment: Inhibition of NorA efflux pump in Staphylococcus aureus K1758 mutant assessed as fold reduction of berberine MIC at 56 uM by twofold serial dilution method; how it was run: as §1
[7] = tested on: Enterococcus faecalis; experiment: Antimicrobial activity against Enterococcus faecalis V583 by twofold serial dilution method; format: functional
[8] = target: T1, Quinolone resistance protein NorA (Staphylococcus aureus); experiment: Inhibition of NorA efflux pump in Staphylococcus aureus K2361 mutant overexpressing NorA assessed as potentiation of berberine-induced antimicrobial activity at 56 uM by twofold serial dilution method; how it was run: as §1
[9] = tested on: Staphylococcus aureus; experiment: Antimicrobial activity against wild-type Staphylococcus aureus 8325-4 by twofold serial dilution method; format: functional
[10] = tested on: Escherichia coli; experiment: Antimicrobial activity against wild-type Escherichia coli K12 by twofold serial dilution method; format: functional
[11] = target: T1, Quinolone resistance protein NorA (Staphylococcus aureus); experiment: Inhibition of NorA efflux pump in wild-type Staphylococcus aureus 8325-4 assessed as fold reduction of berberine MIC at 48 uM by twofold serial dilution method; how it was run: as §1
[12] = target: T1, Quinolone resistance protein NorA (Staphylococcus aureus); experiment: Inhibition of NorA efflux pump in Staphylococcus aureus K1758 mutant assessed as fold reduction of berberine MIC at 48 uM by twofold serial dilution method; how it was run: as §1
[13] = target: T1, Quinolone resistance protein NorA (Staphylococcus aureus); experiment: Inhibition of NorA efflux pump in Staphylococcus aureus K2361 mutant overexpressing NorA assessed as potentiation of berberine-induced antimicrobial activity at 48 uM by twofold serial dilution method; how it was run: as §1
[14] = tested on: Staphylococcus aureus; experiment: Antimicrobial activity against NorA knockout Staphylococcus aureus K1758 mutant; format: functional
[15] = tested on: Staphylococcus aureus; experiment: Antimicrobial activity against wild-type Staphylococcus aureus 8325-4; format: functional
How it was run: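 Wild-type S. aureus 8325-4 grown in Mueller-Hinton broth and inoculated at 10⁵ cells/mL. Test compound serially diluted 2-fold from 50 µg/mL ([…]). Incubated 18 h at 37 °C. Growth read as absorbance at 600 nm. Triplicate, following NCCLS recommendations.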

[16] = tested on: Staphylococcus aureus; experiment: Antimicrobial activity against Staphylococcus aureus K2361 mutant overexpressing NorA; format: functional
[17] = target: T1, Quinolone resistance protein NorA (Staphylococcus aureus); experiment: Inhibition of NorA efflux pump in wild-type Staphylococcus aureus 8325-4 assessed as fold reduction of berberine MIC at 42 uM by twofold serial dilution method; how it was run: as §1
[18] = target: T1, Quinolone resistance protein NorA (Staphylococcus aureus); experiment: Inhibition of NorA efflux pump in Staphylococcus aureus K2361 mutant overexpressing NorA assessed as potentiation of berberine-induced antimicrobial activity at 42 uM by twofold serial dilution method; how it was run: as §1

Row | SMILES | MIC [1] [µM] | MIC [2] [µM] | MIC [3] [µM] | Activity [4] | fold change (FC) [5] | fold change (FC) [6] | MIC [7] [µM] | Activity [8] | MIC [9] [µM] | MIC [10] [µM] | fold change (FC) [11] | fold change (FC) [12] | Activity [13] | MIC [14] [µM] | MIC [15] [µM] | MIC [16] [µM] | fold change (FC) [17] | Activity [18]
1 | COc1ccc2c(c1)O[C@@H]1c3ccc(O)cc3OC[C@H]21 | > 140 | > 140 | > 140 | Active | 4 | 4 | > 140 | inactive | > 140 | > 140 | – | – | – | – | – | – | – | –
2 | COc1cc(O)ccc1-c1oc2cc3c(cc2c1C=O)OCO3 [SPINOSAN A] | > 140 | > 140 | > 140 | Active | – | – | > 140 | – | > 140 | > 140 | 8 | 15 | inactive | – | – | – | – | –
3 | COc1ccc2cc3[n+](cc2c1OC)CCc1cc2c(cc1-3)OCO2 [BERBERINE CHLORIDE] | – | – | – | – | – | – | – | – | – | – | – | – | – | 89 | 372 | > 1490 | – | –
4 | COc1ccc2c(c1)O[C@@H]1c3ccc(OC)c(O)c3OC[C@H]21 | > 140 | > 140 | > 140 | inactive | – | – | > 140 | – | > 140 | > 140 | – | – | – | – | – | – | – | –
5 | COc1ccc2c(C=O)c(-c3ccc(O)cc3OC)oc2c1 [SPINOSAN B] | > 140 | > 140 | > 140 | inactive | – | – | > 140 | – | > 140 | > 140 | – | – | – | – | – | – | – | –
6 | COc1ccc(-c2coc3cc(O)c(OC)cc3c2=O)c(O)c1 | > 140 | > 140 | > 140 | Active | – | – | > 140 | – | > 140 | > 140 | – | – | inactive | – | – | – | – | –
7 | COc1cc(OC(C)=O)ccc1-c1oc2cc3c(cc2c1C=O)OCO3 [SPINOSAN A ACETATE] | > 140 | > 140 | > 140 | Active | – | – | > 140 | – | > 140 | > 140 | – | – | – | – | – | – | 62 | Active
